Reference: ChEMBL document CHEMBL3608292, “Synthesis and biological evaluation of novel myrtucommulones and structural analogues that target mPGES-1 and 5-lipoxygenase” (Eur J Med Chem, 2015)

Key:
[1] = target: T1, Prostaglandin E synthase (Homo sapiens, UniProt O14684); assay: Inhibition of mPGES-1 in microsomal membranes isolated from interleukin-1beta-stimulated human A549 cells using PGH2 as substrate assessed as PGE2 formation preincubated for 15 mins followed by substrate addition measured after 1 min by RP-HPLC analysis; type: cell membranes
T1 sequence (O14684 whole entry): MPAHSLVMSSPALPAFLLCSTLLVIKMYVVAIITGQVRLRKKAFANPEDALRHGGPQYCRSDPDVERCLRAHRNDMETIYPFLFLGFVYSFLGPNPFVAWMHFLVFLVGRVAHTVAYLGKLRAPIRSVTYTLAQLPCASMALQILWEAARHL
Method in brief: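 A549 cells kept 16 h in DMEM with 2% FCS, then 1 ng/ml IL-1β for 72 h. Cells homogenized and sonicated, microsomes obtained by centrifugation at 10,000 × g then 174,000 × g. Microsomes in 0.1 M potassium phosphate pH 7.4 with 2.5 mM glutathione, preincubated 15 min with compound or 0.3% DMSO. 20 µM PGH₂ (final) for 1 min at 4 °C. Stopped with FeCl₂/citric acid containing 11β-PGE₂, solid-phase extraction, RP-HPLC with UV at 195 nm.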

[2] = target: T2, Polyunsaturated fatty acid 5-lipoxygenase (Homo sapiens, UniProt P09917); assay: Inhibition of recombinant human 5-LO expressed in Escherichia coli BL21 using arachidonic acid as substrate assessed as formation of all-trans isomer of LTB4, 5-H(P)ETE preincubated for 5 to 10 mins followed by substrate addition measured after 10 mins by HPLC analysis
T2 sequence (P09917 whole entry): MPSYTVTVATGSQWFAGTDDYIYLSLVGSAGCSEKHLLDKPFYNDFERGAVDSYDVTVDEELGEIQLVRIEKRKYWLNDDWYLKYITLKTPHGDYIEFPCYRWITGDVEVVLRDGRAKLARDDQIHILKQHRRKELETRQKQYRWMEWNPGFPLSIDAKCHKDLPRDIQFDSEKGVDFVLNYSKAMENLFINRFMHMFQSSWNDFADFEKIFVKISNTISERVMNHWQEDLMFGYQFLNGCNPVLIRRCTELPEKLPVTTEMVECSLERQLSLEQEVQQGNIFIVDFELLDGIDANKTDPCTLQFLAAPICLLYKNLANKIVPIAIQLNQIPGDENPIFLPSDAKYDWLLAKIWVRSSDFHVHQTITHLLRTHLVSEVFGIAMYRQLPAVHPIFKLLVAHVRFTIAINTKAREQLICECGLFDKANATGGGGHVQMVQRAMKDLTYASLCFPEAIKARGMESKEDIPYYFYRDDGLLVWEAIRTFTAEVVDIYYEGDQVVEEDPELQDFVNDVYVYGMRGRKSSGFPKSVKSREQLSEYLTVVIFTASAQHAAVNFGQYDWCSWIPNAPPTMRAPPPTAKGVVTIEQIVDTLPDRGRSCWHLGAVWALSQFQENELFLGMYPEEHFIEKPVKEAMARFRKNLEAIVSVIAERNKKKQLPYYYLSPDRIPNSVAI

[3] = target: T2, Polyunsaturated fatty acid 5-lipoxygenase; assay: Inhibition of 5-LO in ionophore A23187-stimulated human PMNL using arachidonic acid as substrate assessed as formation of LTB4, 5(S),12(S)-DiHETE, 5-H(p)ETE preincubated for 15 mins followed by substrate and ionophore addition measured after 10 mins by HPLC analysis
[4] = system: Jurkat; assay: Cytotoxicity against human Jurkat cells assessed as induction of cell death after 48 hrs by MTT assay; type: functional, cell-based
Method in brief: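 Jurkat T cells grown in RPMI 1640 with 10% heat-inactivated FCS, 10 mM HEPES, penicillin/streptomycin at 37 °C, 5% CO₂. Seeded at 2 × 10⁴ per well. Compounds or 0.3% DMSO vehicle added for 48 h. MTT then added until blue staining, cells lysed overnight in 10% SDS/20 mM HCl, absorbance read at 570 nm. Three to four independent experiments.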

[5] = target: Prostaglandin G/H synthase 1 (Homo sapiens, UniProt P23219); assay: Inhibition of COX-1 in human platelet using arachidonic acid as substrate assessed as formation of 12-HHT preincubated for 10 mins followed by substrate addition measured after 5 mins by HPLC analysis
Chain of Prostaglandin G/H synthase 1 (P23219 whole entry): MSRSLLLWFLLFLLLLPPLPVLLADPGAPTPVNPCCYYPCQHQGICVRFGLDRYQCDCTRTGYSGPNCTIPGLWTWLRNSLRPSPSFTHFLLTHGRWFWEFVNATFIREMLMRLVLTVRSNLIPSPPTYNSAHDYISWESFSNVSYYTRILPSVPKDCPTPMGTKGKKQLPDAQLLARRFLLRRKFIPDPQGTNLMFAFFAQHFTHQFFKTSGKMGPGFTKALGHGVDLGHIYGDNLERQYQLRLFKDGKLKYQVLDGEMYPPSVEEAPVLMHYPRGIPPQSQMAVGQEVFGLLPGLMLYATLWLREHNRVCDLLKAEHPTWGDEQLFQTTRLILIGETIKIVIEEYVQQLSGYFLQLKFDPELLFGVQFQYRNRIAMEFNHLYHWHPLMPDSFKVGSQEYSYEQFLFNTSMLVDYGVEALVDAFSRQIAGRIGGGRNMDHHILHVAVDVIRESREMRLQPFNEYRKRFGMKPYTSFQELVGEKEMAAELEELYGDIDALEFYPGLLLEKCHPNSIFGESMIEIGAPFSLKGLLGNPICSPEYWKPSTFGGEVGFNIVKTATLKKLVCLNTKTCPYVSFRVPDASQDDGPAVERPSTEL

[6] = target: T2, Polyunsaturated fatty acid 5-lipoxygenase; assay: Inhibition of 5-LO in human PMNL using arachidonic acid as substrate preincubated for 10 mins followed by substrate addition measured after 10 mins by HPLC analysis
[7] = target: T2, Polyunsaturated fatty acid 5-lipoxygenase; assay: Inhibition of recombinant human 5-LO expressed in Escherichia coli BL21 using arachidonic acid as substrate assessed as formation of LTB4, 5(S),12(S)-DiHETE, 5-H(p)ETE preincubated for 5 to 10 mins followed by substrate addition measured after 10 mins by HPLC

IC50 [1]: 1 µM | IC50 [2]: 15 µM | IC50 [3]: 3.2 µM | IC50 [5]: 17 µM | IC50 [6]: 1.8 µM | IC50 [7]: 5 µM
SMILES: CC(C)C(=O)c1c(O)c([C@H](C2=C(O)C(C)(C)C(=O)C(C)(C)C2=O)C(C)C)c(O)c([C@H](C2=C(O)C(C)(C)C(=O)C(C)(C)C2=O)C(C)C)c1O [MYRTUCOMMULONE A]
EC50 [4]: 2.4 µM
